Measurements gathered from unrelated publications.
Protocols differ between the studies behind these lines.
CA2: Carbonic anhydrase 2 (CA2, Homo sapiens, UniProt P00918)
OPRD1: Delta-type opioid receptor (OPRD1, Homo sapiens, UniProt P41143)

SMILES | target | test | setting | measurement | value
COc1ccc(S(=O)(=O)Oc2cc(OC)ccc2C=NNC(=O)c2ccc(F)cc2)cc1 | CA2 | enzyme activity, inhibitor, absorbance | – | IC50 | 141 nM
O=C1CCc2ccccc2O1 | Carbonic anhydrase (Vibrio cholerae serotype O1, UniProt Q9KMP6) | enzyme activity, inhibitor, stopped-flow | – | Ki | 8900 nM
COC(=O)c1cc(N(C)C(=O)c2ccn3ncc(-c4ccc(C(=O)O)cc4)c3c2)ccc1Cl | Receptor tyrosine-protein kinase erbB-2 (ERBB2, Homo sapiens, UniProt P04626) | enzyme activity, inhibitor | – | IC50 | > 30000 nM
COc1ccc2[nH]c(C)c(CC[N+](C)(C)C)c2c1 | 5-hydroxytryptamine receptor 3A (HTR3A, Homo sapiens, UniProt P46098) | ligand displacement, radioligand | – | Ki | ~2600 nM
O=C(N[C@H]1CC[C@@]2(O)[C@H]3Cc4ccc(O)c5c4[C@@]2(CCN3CC2CC2)[C@H]1O5)c1ccc(F)s1 | OPRD1 | ligand displacement, radioligand | cell membranes | Ki | 31.4 nM
CNC(=O)c1ccc(-c2cnn3ccc(C(=O)N(C)c4ccc(Cl)c(C(=O)OC)c4)cc23)cc1 | Tyrosine-protein kinase ABL1 (ABL1, Homo sapiens, UniProt P00519) | enzyme activity, inhibitor | – | IC50 | > 30000 nM
COc1ccc(S(=O)(=O)Oc2ccc(C=NNC(=O)c3ccc(F)cc3)cc2OC)cc1 | CA2 | enzyme activity, inhibitor, absorbance | – | IC50 | 23.2 nM
CS(=O)(=O)c1ccc(C(=O)N[C@H]2CC[C@@]3(O)[C@H]4Cc5ccc(O)c6c5[C@@]3(CCN4CC3CC3)[C@H]2O6)s1 | OPRD1 | ligand displacement, radioligand | cell membranes | Ki | 27 nM
